The text below walks through data of PubChem BioAssay.

Active and inactive are the calls of the source.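 Rule for the calls, unless noted: active = fluorescence slope after compound addition differing from the mean of all tested samples at 99.7% confidence, mostly higher but some lower; inactive = the rest.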

The nature of assay [1]: inhibitors of TNFa-induced NFkB p65 translocation, primary screen, imaging, HUVEC, MLSMR starter and 10KST1 sets (AID 438;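 active = inhibition above 20% together with a positive visual image hit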;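 note: compound added about 3h40 before a 20 min TNFalpha stimulation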;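 for inhibition: signal is the nuclear over cytoplasmic p65 intensity ratio per well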). To be noted: HUVEC TNFa-induced p65 nuclear translocation; cell count: measured here: nuclei count (cytotoxicity indicator), at 2.08 µM; inhibition: at 2 µM, stronger effect = higher value, 0% TNFa-plus-vehicle, 100% no-TNFa wells.
Assay [2] in a line: inhibitors of mutant huntingtin aggregation, primary screen, imaging, exon1htt(103Q)mCFP cells, high-content imaging (AID 483;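 active = visual image review flags a hit and inhibition of aggregation exceeds 20%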;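 note: compound exposure lasted 3 days before fixation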;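 for nuclei count: percent of the per-plate median nuclei count of sample wells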). To be noted: exon1htt(103Q)mCFP cell line, aggregate imaging, at 2 µM; inhibition of aggregation: stronger effect = higher value; nuclei count: measured here: cell count, toxicity.
Assay [3] can be described thus: inhibitors of E-selectin induction by TNFa, primary screen, imaging, HUVEC, immunofluorescence, MLSMR starter and 10KST1 sets (AID 487;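 active = visually confirmed hit in the image check and inhibition above 20%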;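 for inhibition: signal is fraction of cell area covered by stained E-selectin grains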;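 for nuclei count: 100% = median nuclei count of all wells on the same plate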). To be noted: HUVEC TNFalpha-induced E-selectin immunofluorescence imaging, at 2 µM; inhibition: stronger effect = higher value; nuclei count: measured here: cell number, toxicity.
Assay [4] has as its target Voltage-gated potassium channel subunit beta-2 (Rattus norvegicus) (UniProt P62483). Kind of assay: KvBeta enzyme negative modulators, primary screen, biochemical, NADPH fluorescence (AID 622;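 active = fluorescence slope higher than the sample average by over 3 SD, cut at about -0.22 in these data, passing the limit was not always enough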;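 note: slope of raw intensity against log time taken from 70 to 1610 s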). To be noted: recombinant KvBeta, 4-cyanobenzaldehyde reduction, at 10 µM, stronger effect = higher value.
Assay [5] shares this target. Kind of assay: KvBeta positive modulators, primary screen, biochemical, NADPH fluorescence (AID 623;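 active = NADPH fluorescence slope more negative than the mean of all samples by about 3 SD, 99.7% confidence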;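 note: fluorescence intensity change per second fitted from 20 to 320 s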). To be noted: Recombinant KvBeta, NADPH fluorescence decrease slope, 10 min; at 10 µM; stronger effect = lower value.
Assay [6] deals with Muscarinic acetylcholine receptor M4 (Homo sapiens) (UniProt P08173). Kind of assay: compounds altering M4/GIRK thallium flux, either direction, primary screen, M4 allosteric agonist project, cell-based, HEK293 M4/GIRK, BTC-AM (AID 625).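 Note: thallium influx through GIRK channels coupled to M4 in HEK293 cells with BTC-AM dye.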 To be noted: at 10 µM, actives lie on both sides. The method in brief: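 Material – HEK293 cells with M4 receptor and GIRK channels · Buffer or medium – pH 7.3 thallium assay buffer · Doses – one dose, 10 µM final · Timing – cells overnight at 37 °C, BTC-AM loading 1 h, reads 2 min total · Measured by – kinetic fluorescence with BTC-AM dye · Controls – carbachol and DMSO controls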

Assay [7] is described as follows: inhibitors of Sendai virus-induced IRF3 signaling, primary screen, TLR/RLR signaling modifier project, cell-based, Sendai virus stimulus, luciferase, 10K MLSCN set (AID 602276;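 active = inhibition at or above 50% at 10 µM; inactive = inhibition below 50%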;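 note: firefly luciferase from ISG56 promoter only with Renilla not read in this screen; 0% = Sendai virus plus DMSO and 100% = medium plus DMSO without virus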). To be noted: HEK293 RL24 IRF3 luciferase reporter, at 10 µM, stronger effect = higher value. A general note: A reporter such as luciferase makes a cellular process visible.
Assay [8] in a line: inhibitors of poly I:C-induced TLR3 signaling, primary screen, cell-based, poly I:C stimulus, luciferase, 10K MLSCN set (AID 602277;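 active = inhibition of the reporter signal at or above 50%; inactive = inhibition below 50%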). To be noted: HEK293-TLR3 RL24 IRF3 luciferase reporter, at 10 µM, stronger effect = higher value.

Muscarinic acetylcholine receptor M4 (Homo sapiens), sequence (P08173 whole entry, looked up): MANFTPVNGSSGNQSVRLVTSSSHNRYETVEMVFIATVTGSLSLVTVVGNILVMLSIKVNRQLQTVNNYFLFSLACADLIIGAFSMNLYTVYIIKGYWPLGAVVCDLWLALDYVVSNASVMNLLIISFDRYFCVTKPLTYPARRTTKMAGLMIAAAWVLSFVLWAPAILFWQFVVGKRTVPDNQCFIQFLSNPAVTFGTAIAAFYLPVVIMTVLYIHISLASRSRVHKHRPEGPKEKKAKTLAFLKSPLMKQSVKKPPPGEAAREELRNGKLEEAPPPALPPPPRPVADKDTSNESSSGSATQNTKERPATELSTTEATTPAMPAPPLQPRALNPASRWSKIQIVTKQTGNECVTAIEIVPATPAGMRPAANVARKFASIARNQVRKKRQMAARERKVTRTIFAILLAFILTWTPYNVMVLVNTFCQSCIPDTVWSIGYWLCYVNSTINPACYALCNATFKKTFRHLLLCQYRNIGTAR
Voltage-gated potassium channel subunit beta-2 (Rattus norvegicus), sequence (P62483 whole entry, looked up): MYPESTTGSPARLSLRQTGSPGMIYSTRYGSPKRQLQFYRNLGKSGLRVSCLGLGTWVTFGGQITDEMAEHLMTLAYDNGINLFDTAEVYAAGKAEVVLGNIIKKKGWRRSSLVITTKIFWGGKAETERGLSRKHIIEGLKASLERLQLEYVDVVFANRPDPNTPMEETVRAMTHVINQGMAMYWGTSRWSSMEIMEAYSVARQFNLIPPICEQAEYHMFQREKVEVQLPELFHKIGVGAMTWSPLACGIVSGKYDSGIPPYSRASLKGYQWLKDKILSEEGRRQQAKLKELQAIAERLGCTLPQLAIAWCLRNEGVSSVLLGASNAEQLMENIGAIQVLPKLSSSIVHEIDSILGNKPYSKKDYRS

The term inhibition denotes the relative decrease from the control value, in per cent. In the case of `Cc1ccc(S(=O)(=O)Cc2ccc(C(=O)NCc3ccc4c(c3)OCO4)o2)cc1`, the cell count in assay [1] came to 592. Moreover, the inhibition in assay [1] was -1.9% (inactive); in assay [3] it was -16.5% (inactive); in assay [7] it was 9.39% (inactive); in assay [8], 14.2% (inactive). For the same molecule, the inhibition of aggregation in assay [2] is -21.6% (inactive). Also, the nuclei count in assay [2] worked out at 86.7%; in assay [3], 106%. For the same molecule, the fluorescence slope in assay [4] was -0.454 (inactive); in assay [6], 0.00504 (inactive). Moreover, in assay [5], the NADPH fluorescence slope was -9.9e-06 (inactive).
In the case of `COc1cccc(-c2cc(C(=O)Nc3c(C)nn(Cc4ccccc4)c3C)no2)c1`, the cell count in assay [1] stood at 438. Moreover, the inhibition in assay [1] is -12.2% (inactive); in assay [3], 41.8% (inactive); in assay [7], 0.514% (inactive); in assay [8] it was -23.3% (inactive). The inhibition of aggregation in assay [2] was -6.5% (inactive). The nuclei count in assay [2] turned out to be 105%; in assay [3] it was 87%. For the same molecule, the fluorescence slope in assay [4] was -0.249 (inactive); in assay [6], 0.00831 (inactive). Further, the NADPH fluorescence slope in assay [5] was -2.3e-05 (inactive).
Consider `O=C(Nc1ccc(CN2CCCCC2)cc1)c1ccc2c(c1)OCO2`, for which the cell count in assay [1] was determined as 438. The inhibition is -12.8% (inactive) in assay [1], -0.6% (inactive) in assay [3], -5.51% (inactive) in assay [7] and -5.01% (inactive) in assay [8]. For the same molecule, in assay [2], the inhibition of aggregation was 15.1% (inactive). Further, the figures for the nuclei count in assay [2] and in assay [3] were 102% and 73.6%, respectively. Also, the fluorescence slope in assay [4] was -0.473 (inactive); in assay [6], 0.00547 (inactive). The NADPH fluorescence slope in assay [5] was -1.5e-05 (inactive).
In the case of `c1ccc2c(c1)Cn1c-2nc2ccccc21`, the cell count in assay [1] turned out to be 700. Also, the inhibition was -28.4% (inactive) in assay [1], -26.5% (inactive) in assay [3], -36.1% (inactive) in assay [7] and -131% (inactive) in assay [8]. Moreover, the inhibition of aggregation in assay [2] is 5.7% (inactive). Moreover, the results for the nuclei count in assay [2] and in assay [3] were 80.7% and 114%, respectively. Also, the fluorescence slope in assay [4] is -0.349 (inactive); in assay [6], 0.00562 (inactive). Further, the NADPH fluorescence slope in assay [5] was -6.3e-05 (inactive).
With `CCn1nc(C(=O)OCC(=O)c2cc(C)n(Cc3cccs3)c2C)c2ccccc2c1=O`, the cell count in assay [1] was 381. Also, the inhibition in assay [1] is -2.1% (inactive); in assay [3] it was -97.8% (inactive); in assay [7], 19.8% (inactive); in assay [8] it was 7.59% (inactive). Moreover, the inhibition of aggregation in assay [2] is 25.7% (inactive). In addition, the nuclei count in assay [2] was determined as 90.2%; in assay [3] it was 113%. The fluorescence slope was -0.556 (inactive) in assay [4] and 0.00739 (inactive) in assay [6]. Besides, the NADPH fluorescence slope in assay [5] was 0.000162 (inactive).
Take `CN(CCCC(=O)Nc1ccncc1)S(=O)(=O)c1ccc(Cl)cc1`: the cell count in assay [1] was determined as 573. Moreover, the inhibition is -5.7% (inactive) in assay [1], -18.9% (inactive) in assay [3], -14.2% (inactive) in assay [7] and -29.3% (inactive) in assay [8]. Besides, the inhibition of aggregation in assay [2] was -13.4% (inactive). The nuclei count in assay [2] came out at 106%; in assay [3], 127%. For the same molecule, the values for the fluorescence slope in assay [4] and in assay [6] were -0.584 (inactive) and 0.00791 (inactive), respectively. The NADPH fluorescence slope in assay [5] was 2.2e-07 (inactive).
Take `O=C(COC(=O)c1ccc(NS(=O)(=O)c2ccc3c(c2)OCCO3)cc1)NCC1CCCO1` (centres undefined): in assay [1], the cell count was found to be 424. Further, the inhibition was -18.3% (inactive) in assay [1], 1.1% (inactive) in assay [3], 4.88% (inactive) in assay [7] and 19.1% (inactive) in assay [8]. Also, the inhibition of aggregation in assay [2] was 11.2% (inactive). Moreover, the nuclei count was 69.5% in assay [2] and 100% in assay [3]. The fluorescence slope in assay [4] was -0.555 (inactive); in assay [6], 0.00638 (inactive). In addition, the NADPH fluorescence slope in assay [5] is -3.4e-05 (inactive).
Regarding `CSc1n[nH]c(NCc2ccccc2)n1`, the cell count in assay [1] was found to be 278. Further, the inhibition in assay [1] is 0.2% (inactive); in assay [3], -70.1% (inactive); in assay [7], 6.09% (inactive); in assay [8], -2.54% (inactive). The inhibition of aggregation in assay [2] was 10.1% (inactive). In addition, the nuclei count amounted to 70.6% in assay [2] and 119% in assay [3]. Further, the fluorescence slope in assay [4] is -0.482 (inactive); in assay [6] it was 0.00548 (inactive). In addition, in assay [5], the NADPH fluorescence slope is -1.9e-05 (inactive).
`N#CC1=C(N)Oc2n[nH]c(-c3ccncc3)c2C1c1ccsc1` (centres undefined): the cell count in assay [1] was determined as 387. The inhibition in assay [1] was -1.5% (inactive); in assay [3], 35.9% (inactive); in assay [7] it was -2.51% (inactive); in assay [8], -6.52% (inactive). For the same molecule, the inhibition of aggregation in assay [2] was -10.3% (inactive). Also, the nuclei count was 109% in assay [2] and 98.6% in assay [3]. In addition, the fluorescence slope in assay [4] is -0.546 (inactive); in assay [6] it was 0.00579 (inactive). The NADPH fluorescence slope in assay [5] was 1.9e-05 (inactive).
For the molecule `Cc1cc(C(=O)N2CCN(C(c3ccccc3)c3ccccc3)CC2)no1`, the cell count in assay [1] came to 303. The inhibition was -17.6% (inactive) in assay [1], -17.5% (inactive) in assay [3], 14.8% (inactive) in assay [7] and 12.2% (inactive) in assay [8]. Moreover, the inhibition of aggregation in assay [2] is 32.7% (inactive). Besides, the nuclei count in assay [2] came to 73.4%; in assay [3] it was 84.1%. For the same molecule, the fluorescence slope in assay [4] is -0.433 (inactive); in assay [6], 0.00719 (inactive). Besides, in assay [5], the NADPH fluorescence slope was -5.3e-05 (inactive).
Consider `O=C(c1ccc(Cl)cc1)N(Cc1cccs1)C1CCS(=O)(=O)C1` (centres undefined), for which, in assay [1], the cell count stood at 376. The inhibition in assay [1] was 0.4% (inactive); in assay [3], -33.8% (inactive); in assay [7], -5.62% (inactive); in assay [8] it was -0.322% (inactive). The inhibition of aggregation in assay [2] is -20.1% (inactive). Further, the nuclei count in assay [2] was determined as 110%; in assay [3], 112%. Moreover, the fluorescence slope in assay [4] was -0.555 (inactive); in assay [6], 0.00385 (inactive). Moreover, the NADPH fluorescence slope in assay [5] is -9.2e-05 (inactive).
As for `COc1cc2c(cc1OC)CN(C(=O)COc1ccc(C#N)cc1)CC2`, in assay [1], the cell count was 283. Besides, the inhibition in assay [1] is -7.5% (inactive); in assay [3], 4.1% (inactive); in assay [7], 6.14% (inactive); in assay [8], 4.87% (inactive). For the same molecule, in assay [2], the inhibition of aggregation was 4.5% (inactive). Besides, the nuclei count in assay [2] stood at 91.8%; in assay [3], 90.3%. The results for the fluorescence slope in assay [4] and in assay [6] were -0.574 (inactive) and 0.00682 (inactive), respectively. Besides, the NADPH fluorescence slope in assay [5] is -4.9e-05 (inactive).
Consider `CCn1c(SCC(=O)N2CCCc3ccccc32)nnc1-c1cccs1`, for which the cell count in assay [1] is 697. The inhibition was 1.4% (inactive) in assay [1], -172% (inactive) in assay [3], 14% (inactive) in assay [7] and 13.4% (inactive) in assay [8]. Also, the inhibition of aggregation in assay [2] is 4.3% (inactive). Moreover, the nuclei count was 98.7% in assay [2] and 129% in assay [3]. The results for the fluorescence slope in assay [4] and in assay [6] were -0.531 (inactive) and 0.00467 (inactive), respectively. Besides, in assay [5], the NADPH fluorescence slope was -2.4e-05 (inactive).
With `COc1cccc2cc(C(=O)Nc3cccnc3N3CCOCC3)c(=O)oc12`, the cell count in assay [1] turned out to be 348. Also, the inhibition in assay [1] was -10.5% (inactive); in assay [3], -32.3% (inactive); in assay [7] it was 10.7% (inactive); in assay [8], 4.05% (inactive). In addition, the inhibition of aggregation in assay [2] is -13.5% (inactive). The nuclei count in assay [2] came out at 48.9%; in assay [3], 98.9%. Moreover, the fluorescence slope in assay [4] is -0.573 (inactive); in assay [6], 0.00618 (inactive). In assay [5], the NADPH fluorescence slope was 1.5e-05 (inactive).
